Experimental data as given in ChEMBL document CHEMBL1124606, “Benzo- and pyrido-1,4-oxazepin-5-ones and -thiones: synthesis and structure-activity relationships of a new series of H1 antihistamines” (1989).

What follows are compounds tested on Felis catus (assay: The compound dose required for 50% block of H1 histamine activity, when administarted intra venously in cats). Settings: not given.
Format: functional
In short: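 Cats given test compound iv (0.001-20 mg/kg), with blood pressure recorded continuously. Histamine 0.5 μg/kg iv was given to induce hypotension, before and 5, 10 and 20 min after each dose. The antihistaminic dose was the one inhibiting the histamine response by >50%. Values are mean ± SD over the number of experiments per compound.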

Structure (SMILES) | Dose [mg/kg]
COc1ccc(CCN2CCC(Nc3nc4ccccc4n3Cc3ccc(F)cc3)CC2)cc1 [ASTEMIZOLE] | 0.43
CCOC(=O)N1CCC(=C2c3ccc(Cl)cc3CCc3cccnc32)CC1 [LORATADINE] | 0.43
CN(C)CCOC(c1ccccc1)c1ccccc1 [DIPHENHYDRAMINE] | 0.75

The compounds below were run on Felis catus (assay: The compound dose required to elicit marked cortical slowing and spindling, when administarted intra venously in cats). Settings: not given.
Format: functional
In short: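 Cats given test compound iv (0.001-20 mg/kg), with spontaneous EEG inspected after each dose for cortical slowing, synchrony and spindle-type activity. The sedative dose was the one producing marked slowing and spindling (synchrony). Values are mean ± SD over the number of experiments per compound.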

Structure (SMILES) | Dose [mg/kg]
COc1ccc(CCN2CCC(Nc3nc4ccccc4n3Cc3ccc(F)cc3)CC2)cc1 [ASTEMIZOLE] | 8
CCOC(=O)N1CCC(=C2c3ccc(Cl)cc3CCc3cccnc32)CC1 [LORATADINE] | 20
CN(C)CCC1CN(C)C(=S)c2cc(Cl)ccc2O1 (stereo not given) | 10
CNCCC1CN(C)C(=S)c2cccnc2O1 (stereo not given) | >20
CN(C)CCOC(c1ccccc1)c1ccccc1 [DIPHENHYDRAMINE] | 0.6

Each compound was assayed on Cavia porcellus (assay: Histamine induced lethality, at 60-min pretreatment time when 3 mg/kg compound was administered perorally in guinea pigs). Settings: route oral.
Format: functional

Structure (SMILES) | survival at 3 mg/kg [%]
CN(C)CCC1CN(C)C(=S)c2cc(-c3ccccc3)cnc2O1 (stereo not given) | 100
CN(C)CCC1CN=C(S)c2cccnc2O1 (stereo not given) | 100
CN1CC(CCN2CC=CC2)Oc2ncccc2C1=S (stereo not given) | 100
CN1CC(CCN2CCCC2)Oc2ncccc2C1=S (stereo not given) | 80
CN(C)CCC1CNC(=O)c2cccnc2O1 (stereo not given) | 67
CN1CC(CCN2CCC2)Oc2ccc(C(F)(F)F)cc2C1=S (stereo not given) | 33
CCN(C)CCC1CN(C)C(=S)c2cccnc2O1 (stereo not given) | 60
CN(C)CCC1CN(C)C(=S)c2cc([N+](=O)[O-])ccc2O1 (stereo not given) | 67
COc1ccc(CCN(C)CCC2CN(C)C(=S)c3cccnc3O2)cc1 (stereo not given) | 33
CN(C)CCC1CN(C)C(=S)c2ccc(Cl)cc2O1 (stereo not given) | 100
CCN(CC)CCC1CN(C)C(=S)c2cc(Cl)cnc2O1 (stereo not given) | 100
CN(C)CCC1(C)CN(C)C(=O)c2cccnc2O1 (stereo not given) | 67
CN(C)CCC1CN(C)C(=S)c2cc(Cl)ccc2O1 (stereo not given) | 100
CCN1CC(CCN(C)C)Oc2ncccc2C1=S (stereo not given) | 100
CNCCC1CN(C)C(=S)c2cc(Cl)cnc2O1 (stereo not given) | 100
CN(C)CCC1CN(C)C(=O)c2cc(Cl)ccc2O1 (stereo not given) | 40
CN(C)CCC1CN(C)C(=S)c2cc(N)ccc2O1 (stereo not given) | 100

Structure (SMILES) | survival at 3 mg/kg [%]
CN(C)CCC1CN(C)C(=O)c2cccnc2O1 (stereo not given) | 100
CNCCC1CN(C)C(=S)c2cccnc2O1 (stereo not given) | 0
CN(CCC1CN(C)C(=S)c2cccnc2O1)Cc1ccccc1 (stereo not given) | 100
CN(C)CCC1CN(C)C(=S)c2cc(F)ccc2O1 (stereo not given) | 100
CC(=O)Nc1ccc2c(c1)C(=S)N(C)CC(CCN(C)C)O2 (stereo not given) | 100
CN(C)CCOC(c1ccccc1)c1ccccc1 [DIPHENHYDRAMINE] | 67
CN(C)CCC1CN(Cc2ccccc2)C(=S)c2cccnc2O1 (stereo not given) | 100
CN(C)CCC1CN(C)C(=S)c2cc(Br)ccc2O1 (stereo not given) | 67
COc1ccc(CN(C)CCC2CN(C)C(=S)c3cccnc3O2)cc1 (stereo not given) | 67
CN(C)CCC1CN(C)C(=S)c2cc(C(F)(F)F)ccc2O1 (stereo not given) | 33
COc1ccc2c(c1)C(=S)N(C)CC(CCN(C)C)O2 (stereo not given) | 0
CCN(CC)CCC1CN(C)C(=S)c2cccnc2O1 (stereo not given) | 67
CN(CCC1CN(C)C(=S)c2cc(Cl)cnc2O1)Cc1ccccc1 (stereo not given) | 100
CN1CC(CCN2CCC2)Oc2ncc(Br)cc2C1=S (stereo not given) | 100
CN(CCC1CN(C)C(=S)c2cc(Br)cnc2O1)Cc1ccccc1 (stereo not given) | 100
CN(CCC1CN(C)C(=S)c2cccnc2O1)Cc1ccc(C(C)(C)C)cc1 (stereo not given) | 100

These compounds were tested on Cavia porcellus (assay: Histamine induced lethality, at 60-min pretreatment time when 30 mg/kg compound was administered perorally in guinea pigs). Settings: route oral.
Format: functional

Structure (SMILES) | survival at 30 mg/kg [%]
CN1CC(CCN2CCCC2)Oc2ncccc2C1=S (stereo not given) | 67
CN1CC(CCN2CCC2)Oc2ccc(C(F)(F)F)cc2C1=S (stereo not given) | 100
CCN(C)CCC1CN(C)C(=S)c2cccnc2O1 (stereo not given) | 100
COc1ccc(CCN(C)CCC2CN(C)C(=S)c3cccnc3O2)cc1 (stereo not given) | 100
CN(C)CCC1CN(C)C(=S)c2ccc(Cl)cc2O1 (stereo not given) | 100
CN1CC(CCN)Oc2ncccc2C1=S (stereo not given) | 0
CNCCC1CN(C)C(=S)c2cccnc2O1 (stereo not given) | 100
CN(C)CCC1CN(C)C(=S)c2cc(Br)ccc2O1 (stereo not given) | 100
CN(C)CCC1CN(C)C(=S)c2cc(C(F)(F)F)ccc2O1 (stereo not given) | 100
COc1ccc2c(c1)C(=S)N(C)CC(CCN(C)C)O2 (stereo not given) | 100

The compounds below were run on Cavia porcellus (assay: Histamine induced lethality, at 60-min pretreatment time when 0.3 mg/kg compound was administered perorally in guinea pigs). Settings: route oral.
Format: functional

Structure (SMILES) | survival at 0.3 mg/kg [%]
CN(C)CCC1CN(C)C(=S)c2cc(-c3ccccc3)cnc2O1 (stereo not given) | 0
CN(C)CCC1CN=C(S)c2cccnc2O1 (stereo not given) | 0
CN(C)CCC1CN(C)C(=O)c2cc(Cl)cnc2O1 (stereo not given) | 33
CN1CC(CCN2CCCC2)Oc2ncc(Cl)cc2C1=S (stereo not given) | 100
CN(C)CCC1CN(C)C(=S)c2cc([N+](=O)[O-])ccc2O1 (stereo not given) | 33
CN(C)CCC1CN(C)C(=S)c2ccc(Cl)cc2O1 (stereo not given) | 0
CCN(CC)CCC1CN(C)C(=S)c2cc(Cl)cnc2O1 (stereo not given) | 20
CN(C)CCC1(C)CN(C)C(=O)c2cccnc2O1 (stereo not given) | 67
CNCCC1CN(C)C(=S)c2cc(Cl)cnc2O1 (stereo not given) | 0
CN(C)CCC1CN(C)C(=O)c2cc(Cl)ccc2O1 (stereo not given) | 0
CN(C)CCC1CN(C)C(=S)c2cc(F)ccc2O1 (stereo not given) | 0
CC(=O)Nc1ccc2c(c1)C(=S)N(C)CC(CCN(C)C)O2 (stereo not given) | 0
CN(CCC1CN(C)C(=S)c2cc(Cl)cnc2O1)Cc1ccccc1 (stereo not given) | 60
CN(CCC1CN(C)C(=S)c2cccnc2O1)Cc1ccc(C(C)(C)C)cc1 (stereo not given) | 0

These compounds were tested on Cavia porcellus (assay: Histamine induced lethality, at 60-min pretreatment time when 1 mg/kg compound was administered perorally in guinea pigs). Settings: route oral.
Format: functional

Structure (SMILES) | survival at 1 mg/kg [%]
CN(C)CCC1CN(C)C(=S)c2cc(-c3ccccc3)cnc2O1 (stereo not given) | 100
CN(C)CCC1CN=C(S)c2cccnc2O1 (stereo not given) | 33
CN(C)CCC1CN(C)C(=O)c2cc(Cl)cnc2O1 (stereo not given) | 100
CN1CC(CCN2CC=CC2)Oc2ncccc2C1=S (stereo not given) | 0
CN(C)CCC1CNC(=O)c2cccnc2O1 (stereo not given) | 0
CCN(C)CCC1CN(C)C(=S)c2cccnc2O1 (stereo not given) | 0
CN(C)CCC1CN(C)C(=S)c2ccc(Cl)cc2O1 (stereo not given) | 0
CN(C)CCC1CN(C)C(=S)c2cc(Cl)ccc2O1 (stereo not given) | 33
CCN1CC(CCN(C)C)Oc2ncccc2C1=S (stereo not given) | 33
CN(C)CCC1CN(C)C(=O)c2cc(Cl)ccc2O1 (stereo not given) | 33
CN(C)CCC1CN(C)C(=S)c2cc(N)ccc2O1 (stereo not given) | 0
CN(C)CCC1CN(C)C(=O)c2cccnc2O1 (stereo not given) | 20
CN(CCC1CN(C)C(=S)c2cccnc2O1)Cc1ccccc1 (stereo not given) | 0
CN(C)CCC1CN(C)C(=S)c2cc(F)ccc2O1 (stereo not given) | 20
CN(C)CCOC(c1ccccc1)c1ccccc1 [DIPHENHYDRAMINE] | 33
CN(C)CCC1CN(Cc2ccccc2)C(=S)c2cccnc2O1 (stereo not given) | 0
CN(C)CCC1CN(C)C(=S)c2cc(Br)ccc2O1 (stereo not given) | 0
COc1ccc(CN(C)CCC2CN(C)C(=S)c3cccnc3O2)cc1 (stereo not given) | 0
CCN(CC)CCC1CN(C)C(=S)c2cccnc2O1 (stereo not given) | 33
CN1CC(CCN2CCC2)Oc2ncc(Br)cc2C1=S (stereo not given) | 60
CN(CCC1CN(C)C(=S)c2cc(Br)cnc2O1)Cc1ccccc1 (stereo not given) | 0
CN(CCC1CN(C)C(=S)c2cccnc2O1)Cc1ccc(C(C)(C)C)cc1 (stereo not given) | 40

Organism: Cavia porcellus
Assay: Effective dose that protects guinea pigs against histamine induced lethality at 6 hours pretreatment time
Format: functional
Settings: not given
In short: (§1)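 Survival at 24 h after challenge was scored as protection. Groups of 5–10 animals per treatment; ED50 was calculated by the Litchfield–Wilcoxon method or by computer probit analysis.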

Structure (SMILES) | ED50 [mg/kg]
CN(C)CCC1CN(C)C(=O)c2cc(Cl)cnc2O1 (stereo not given) | 28
CN(C)CCOC(c1ccccc1)c1ccccc1 [DIPHENHYDRAMINE] | 38
CN1CC(CCN2CCC2)Oc2ncc(Br)cc2C1=S (stereo not given) | 0.1

Organism: Cavia porcellus
Assay: Effective dose that protects guinea pigs against histamine induced lethality, at 1 hour pretreatment time
Format: functional
Settings: not given
In short: as §1

Structure (SMILES) | ED50 [mg/kg]
CN(C)CCC1CN(C)C(=O)c2cc(Cl)cnc2O1 (stereo not given) | 0.3
CN1CC(CCN2CCCC2)Oc2ncc(Cl)cc2C1=S (stereo not given) | 0.12
CCN(CC)CCC1CN(C)C(=S)c2cc(Cl)cnc2O1 (stereo not given) | 0.39
CN(C)CCC1(C)CN(C)C(=O)c2cccnc2O1 (stereo not given) | 0.45
CN(C)CCC1CN(C)C(=O)c2cccnc2O1 (stereo not given) | 1.05
CN(C)CCOC(c1ccccc1)c1ccccc1 [DIPHENHYDRAMINE] | 2.8
CN(CCC1CN(C)C(=S)c2cc(Cl)cnc2O1)Cc1ccccc1 (stereo not given) | 0.9
CN1CC(CCN2CCC2)Oc2ncc(Br)cc2C1=S (stereo not given) | 0.09

What follows are compounds tested against Histamine H1 receptor (Cavia porcellus) (UniProt P31389) (assay: Histamine induced lethality, at 60-min pretreatment time of 0.1 mg/kg p.o. in guinea pigs.). Settings: at 0.1 mg/kg.
Histamine H1 receptor (Cavia porcellus), sequence (P31389 whole entry): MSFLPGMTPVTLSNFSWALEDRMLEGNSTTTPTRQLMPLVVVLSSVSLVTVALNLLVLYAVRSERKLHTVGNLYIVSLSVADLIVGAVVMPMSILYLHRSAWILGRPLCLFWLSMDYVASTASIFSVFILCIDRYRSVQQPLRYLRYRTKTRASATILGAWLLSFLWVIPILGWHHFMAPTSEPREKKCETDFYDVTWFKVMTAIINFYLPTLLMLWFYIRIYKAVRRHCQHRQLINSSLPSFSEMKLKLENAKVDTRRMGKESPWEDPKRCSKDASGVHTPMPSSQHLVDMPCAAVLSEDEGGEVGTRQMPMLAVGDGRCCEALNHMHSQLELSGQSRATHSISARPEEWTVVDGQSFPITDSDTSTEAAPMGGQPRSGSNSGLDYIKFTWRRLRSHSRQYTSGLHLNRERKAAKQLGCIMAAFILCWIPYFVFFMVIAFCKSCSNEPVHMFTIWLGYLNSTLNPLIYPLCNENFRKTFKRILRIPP
Format: functional, organism-based
Design: dose 0.1 mg/kg

Structure (SMILES) | Survival [%]
CN1CC(CCN2CCCC2)Oc2ncc(Cl)cc2C1=S (stereo not given) | 40
CN1CC(CCN2CCC2)Oc2ncc(Br)cc2C1=S (stereo not given) | 60
